Active and inactive are the calls of the source. The rule behind the calls is not given here.
What was measured:
Misshapen-like kinase 1 = Misshapen-like kinase 1 (Homo sapiens, UniProt Q8N4C8); assay: Inhibition of MINK (unknown origin)
Hs 294T = assay: Antiproliferative activity against human Hs294T cells assessed reduction in cell viability incubated for 4 days in presence of 4-(2-(1H-indazol-4-yl)-6-((4-(methylsulfonyl)piperazin-1-yl)methyl)thieno[3,2-d]pyrimidin-4-yl)morpholine by celltiter-glo assay; type: functional; conditions: time 4 day
In short: (§1)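 4-day CellTiter-Glo viability read-out on melanoma lines, cells exposed to increasing concentrations of each inhibitor alone and in combination.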

[1] = molecular target: Mitogen-activated protein kinase kinase kinase 5 (Homo sapiens, UniProt Q99683); assay: Inhibition of ASK1 (unknown origin)
Chain of Mitogen-activated protein kinase kinase kinase 5 (Q99683 whole entry): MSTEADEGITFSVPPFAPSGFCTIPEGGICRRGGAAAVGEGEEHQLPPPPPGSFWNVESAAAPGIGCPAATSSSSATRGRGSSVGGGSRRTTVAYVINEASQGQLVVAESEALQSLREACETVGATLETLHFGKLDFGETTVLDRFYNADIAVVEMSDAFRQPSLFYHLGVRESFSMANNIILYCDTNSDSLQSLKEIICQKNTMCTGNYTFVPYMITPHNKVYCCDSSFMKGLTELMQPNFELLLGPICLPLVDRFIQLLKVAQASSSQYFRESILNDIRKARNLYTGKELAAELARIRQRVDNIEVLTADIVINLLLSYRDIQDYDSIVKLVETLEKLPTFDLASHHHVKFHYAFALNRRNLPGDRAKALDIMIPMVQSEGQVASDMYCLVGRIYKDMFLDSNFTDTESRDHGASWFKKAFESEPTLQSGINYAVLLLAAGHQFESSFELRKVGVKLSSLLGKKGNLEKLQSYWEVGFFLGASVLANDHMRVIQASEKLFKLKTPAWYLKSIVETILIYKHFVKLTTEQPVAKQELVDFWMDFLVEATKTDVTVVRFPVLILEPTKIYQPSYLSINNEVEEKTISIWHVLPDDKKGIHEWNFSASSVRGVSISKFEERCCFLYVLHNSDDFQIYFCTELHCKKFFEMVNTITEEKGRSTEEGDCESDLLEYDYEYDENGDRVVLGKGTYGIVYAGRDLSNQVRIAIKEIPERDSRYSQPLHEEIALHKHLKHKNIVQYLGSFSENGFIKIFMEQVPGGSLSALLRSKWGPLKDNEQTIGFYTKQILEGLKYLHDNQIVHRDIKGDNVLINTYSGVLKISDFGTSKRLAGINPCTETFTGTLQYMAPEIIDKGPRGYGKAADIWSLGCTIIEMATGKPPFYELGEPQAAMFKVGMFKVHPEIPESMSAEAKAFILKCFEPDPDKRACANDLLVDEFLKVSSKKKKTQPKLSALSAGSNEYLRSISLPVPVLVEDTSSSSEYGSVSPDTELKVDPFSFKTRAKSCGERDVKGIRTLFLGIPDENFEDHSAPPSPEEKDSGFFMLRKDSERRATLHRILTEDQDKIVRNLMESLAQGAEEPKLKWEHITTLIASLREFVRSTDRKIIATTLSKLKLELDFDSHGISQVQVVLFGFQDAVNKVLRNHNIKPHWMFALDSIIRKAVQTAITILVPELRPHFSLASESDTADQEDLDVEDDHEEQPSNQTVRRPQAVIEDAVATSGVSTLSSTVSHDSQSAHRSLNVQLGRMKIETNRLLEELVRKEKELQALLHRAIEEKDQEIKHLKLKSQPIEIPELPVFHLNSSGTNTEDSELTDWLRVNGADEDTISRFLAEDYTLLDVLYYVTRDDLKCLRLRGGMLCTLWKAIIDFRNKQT

NCI-H2122 [2] = assay: Antitumor activity against human NCI-H2122 cells xenografted in mouse assessed as tumor growth inhibition at 5 mg/kg, po administered once a day for 21 days in presence of 4-(2-(1H-indazol-4-yl)-6-((4-(methylsulfonyl)piperazin-1-yl)methyl)thieno[3,2-d]pyrimidin-4-yl)morpholine; type: functional; conditions: NCI-H2122, 504 h, time 21 day, read-out: TGI
In short: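 Mice bearing NCI-H2122 xenografts were given MEK inhibitor, PI3K inhibitor, or both, orally once daily for 21 consecutive days at the doses labeled. Caliper tumor volumes were calculated as (L×W×W)/2. %TGI was derived from the AUC of the fitted growth curve per day relative to vehicle.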

888-mel = assay: Inhibition of AKT phosphorylation in human 888-mel cells incubated for 24 hrs in presence of 4-(2-(1H-indazol-4-yl)-6-((4-(methylsulfonyl)piperazin-1-yl)methyl)thieno[3,2-d]pyrimidin-4-yl)morpholine by immunoblotting analysis; type: cell-based
CWR22R = assay: Antitumor activity against human 22Rv1 cells harboring PIK3CA Q546R/TP53 Q331R mutant xenografted in mouse assessed as tumor growth inhibition at 5 mg/kg, po; type: functional; conditions: read-out: TGI
[3] = molecular target: Macrophage colony-stimulating factor 1 receptor (Homo sapiens, UniProt P07333); assay: Inhibition of Fms (unknown origin)
[4] = Inhibition of PKA (unknown origin); parameters: species or system Homo sapiens
[5] = molecular target: Tyrosine-protein kinase SYK (Homo sapiens, UniProt P43405); assay: Inhibition of SYK (unknown origin)
[6] = molecular target: Vascular endothelial growth factor receptor 2 (Homo sapiens, UniProt P35968); assay: Inhibition of KDR (unknown origin)
Chain of Vascular endothelial growth factor receptor 2 (P35968 whole entry, the tested form may be a part): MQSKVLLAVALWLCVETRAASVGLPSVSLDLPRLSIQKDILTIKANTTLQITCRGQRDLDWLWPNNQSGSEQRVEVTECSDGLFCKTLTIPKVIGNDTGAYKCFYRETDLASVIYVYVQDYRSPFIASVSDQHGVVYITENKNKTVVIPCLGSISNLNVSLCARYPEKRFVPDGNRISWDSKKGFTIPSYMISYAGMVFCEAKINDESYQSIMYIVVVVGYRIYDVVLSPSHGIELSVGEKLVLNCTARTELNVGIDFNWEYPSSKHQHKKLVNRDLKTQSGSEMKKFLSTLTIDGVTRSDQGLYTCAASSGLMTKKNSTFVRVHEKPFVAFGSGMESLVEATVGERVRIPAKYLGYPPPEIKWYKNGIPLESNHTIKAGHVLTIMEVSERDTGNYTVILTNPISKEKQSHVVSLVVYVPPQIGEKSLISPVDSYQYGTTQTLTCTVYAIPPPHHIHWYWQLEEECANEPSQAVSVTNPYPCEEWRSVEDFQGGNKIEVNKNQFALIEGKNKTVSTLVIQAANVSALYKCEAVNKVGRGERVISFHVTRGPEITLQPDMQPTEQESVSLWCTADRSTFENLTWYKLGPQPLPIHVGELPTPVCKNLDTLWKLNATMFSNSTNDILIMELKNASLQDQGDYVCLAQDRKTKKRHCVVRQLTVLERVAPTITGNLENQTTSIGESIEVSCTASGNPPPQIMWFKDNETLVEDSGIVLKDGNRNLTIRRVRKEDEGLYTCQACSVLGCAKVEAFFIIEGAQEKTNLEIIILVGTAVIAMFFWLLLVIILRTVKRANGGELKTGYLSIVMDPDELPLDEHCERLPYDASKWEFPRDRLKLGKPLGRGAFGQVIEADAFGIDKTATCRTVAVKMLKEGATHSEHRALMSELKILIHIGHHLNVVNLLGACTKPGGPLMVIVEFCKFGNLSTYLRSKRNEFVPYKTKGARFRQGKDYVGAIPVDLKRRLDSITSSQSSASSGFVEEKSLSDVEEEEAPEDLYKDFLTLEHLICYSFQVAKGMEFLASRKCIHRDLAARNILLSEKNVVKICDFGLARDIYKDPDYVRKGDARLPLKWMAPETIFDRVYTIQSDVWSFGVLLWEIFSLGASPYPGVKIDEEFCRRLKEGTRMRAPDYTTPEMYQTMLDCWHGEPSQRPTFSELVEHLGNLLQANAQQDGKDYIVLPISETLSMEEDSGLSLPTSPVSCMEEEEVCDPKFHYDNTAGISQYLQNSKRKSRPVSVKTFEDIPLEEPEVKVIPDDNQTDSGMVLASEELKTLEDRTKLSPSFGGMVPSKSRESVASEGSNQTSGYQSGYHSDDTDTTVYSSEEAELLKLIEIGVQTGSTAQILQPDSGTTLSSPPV

[7] = molecular target: PAS domain-containing serine/threonine-protein kinase (Homo sapiens, UniProt Q96RG2); assay: Inhibition of PASK (unknown origin)
[8] = molecular target: RAC-beta serine/threonine-protein kinase (Homo sapiens, UniProt P31751); assay: Inhibition of Akt2 (unknown origin)
Hs-578T = assay: Antiproliferative activity against human Hs-578T cells assessed as reduction in cell viability incubated for 96 hrs in presence of 4-(2-(1H-indazol-4-yl)-6-((4-(methylsulfonyl)piperazin-1-yl)methyl)thieno[3,2-d]pyrimidin-4-yl)morpholine; type: functional, cell-based
A2058 [9] = assay: Antitumor activity against human A2058 cells xenografted in mouse assessed as tumor growth inhibition at 6 mg/kg, po administered once a day for 21 days; type: functional; conditions: A2058, 504 h, time 21 day, read-out: TGI
In short: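 Human tumor xenografts in mice. Drugs given orally, as single agents or combined with the PI3K inhibitor. Schedules were daily (QD) or every third day (Q3D) over 21 days. Tumor volume was measured by caliper as (L×W×W)/2. %TGI = 100×[1 − AUC(treatment/d)/AUC(vehicle/d)] from fitted growth curves, with group means. Tumor lysates were immunoblotted for pS6.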

DU-145 = assay: Antitumor activity against human DU-145 cells harboring KRAS G12V/LKB1 K178/TP53 P223L/V274F/CDKN2A/MLH1/SMARCA4/ NF1 P2472H/RB1K715 mutant xenografted in mouse assessed as tumor growth inhibition at 10 mg/kg, po; type: functional; conditions: read-out: TGI
In short: (§2)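 Single-agent dose ranging in human tumor xenograft mice at 2.5, 5 or 10 mg/kg oral. Tumor volume was measured by caliper as (L×W×W)/2. %TGI = 100×[1 − AUC(treatment/d)/AUC(vehicle/d)] from the fitted growth curve per dose group, relative to vehicle.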

A2058 [10] = assay: Inhibition of PI3K/MEK signaling pathway in human A2058 cells assessed as decrease in AKT phosphorylation by incubated for 24 hrs by Western blot analysis; type: cell-based
[11] = molecular target: Protein kinase C beta type (Homo sapiens, UniProt P05771); assay: Inhibition of PKCbeta2 (unknown origin)
Chain of Protein kinase C beta type (P05771 whole entry): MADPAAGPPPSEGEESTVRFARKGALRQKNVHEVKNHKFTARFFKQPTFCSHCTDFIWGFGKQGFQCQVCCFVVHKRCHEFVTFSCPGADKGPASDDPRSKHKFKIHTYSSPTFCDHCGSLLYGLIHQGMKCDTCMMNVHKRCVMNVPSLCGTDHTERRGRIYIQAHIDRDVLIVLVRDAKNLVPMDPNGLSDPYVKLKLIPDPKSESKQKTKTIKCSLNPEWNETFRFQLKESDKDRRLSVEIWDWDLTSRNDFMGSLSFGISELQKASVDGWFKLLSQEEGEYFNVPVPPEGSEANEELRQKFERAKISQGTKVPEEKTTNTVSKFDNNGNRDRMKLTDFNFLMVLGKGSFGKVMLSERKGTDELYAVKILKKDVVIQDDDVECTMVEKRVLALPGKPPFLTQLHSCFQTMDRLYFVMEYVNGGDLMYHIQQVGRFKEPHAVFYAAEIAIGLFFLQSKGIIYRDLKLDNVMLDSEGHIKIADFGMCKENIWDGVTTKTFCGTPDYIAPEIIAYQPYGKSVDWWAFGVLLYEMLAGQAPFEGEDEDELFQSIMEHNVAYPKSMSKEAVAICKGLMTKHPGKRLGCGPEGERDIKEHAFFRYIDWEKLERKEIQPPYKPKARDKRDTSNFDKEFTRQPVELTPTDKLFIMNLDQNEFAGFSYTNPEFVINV

[12] = molecular target: Hepatocyte growth factor receptor (Homo sapiens, UniProt P08581); assay: Inhibition of Met (unknown origin)
Chain of Hepatocyte growth factor receptor (P08581 whole entry): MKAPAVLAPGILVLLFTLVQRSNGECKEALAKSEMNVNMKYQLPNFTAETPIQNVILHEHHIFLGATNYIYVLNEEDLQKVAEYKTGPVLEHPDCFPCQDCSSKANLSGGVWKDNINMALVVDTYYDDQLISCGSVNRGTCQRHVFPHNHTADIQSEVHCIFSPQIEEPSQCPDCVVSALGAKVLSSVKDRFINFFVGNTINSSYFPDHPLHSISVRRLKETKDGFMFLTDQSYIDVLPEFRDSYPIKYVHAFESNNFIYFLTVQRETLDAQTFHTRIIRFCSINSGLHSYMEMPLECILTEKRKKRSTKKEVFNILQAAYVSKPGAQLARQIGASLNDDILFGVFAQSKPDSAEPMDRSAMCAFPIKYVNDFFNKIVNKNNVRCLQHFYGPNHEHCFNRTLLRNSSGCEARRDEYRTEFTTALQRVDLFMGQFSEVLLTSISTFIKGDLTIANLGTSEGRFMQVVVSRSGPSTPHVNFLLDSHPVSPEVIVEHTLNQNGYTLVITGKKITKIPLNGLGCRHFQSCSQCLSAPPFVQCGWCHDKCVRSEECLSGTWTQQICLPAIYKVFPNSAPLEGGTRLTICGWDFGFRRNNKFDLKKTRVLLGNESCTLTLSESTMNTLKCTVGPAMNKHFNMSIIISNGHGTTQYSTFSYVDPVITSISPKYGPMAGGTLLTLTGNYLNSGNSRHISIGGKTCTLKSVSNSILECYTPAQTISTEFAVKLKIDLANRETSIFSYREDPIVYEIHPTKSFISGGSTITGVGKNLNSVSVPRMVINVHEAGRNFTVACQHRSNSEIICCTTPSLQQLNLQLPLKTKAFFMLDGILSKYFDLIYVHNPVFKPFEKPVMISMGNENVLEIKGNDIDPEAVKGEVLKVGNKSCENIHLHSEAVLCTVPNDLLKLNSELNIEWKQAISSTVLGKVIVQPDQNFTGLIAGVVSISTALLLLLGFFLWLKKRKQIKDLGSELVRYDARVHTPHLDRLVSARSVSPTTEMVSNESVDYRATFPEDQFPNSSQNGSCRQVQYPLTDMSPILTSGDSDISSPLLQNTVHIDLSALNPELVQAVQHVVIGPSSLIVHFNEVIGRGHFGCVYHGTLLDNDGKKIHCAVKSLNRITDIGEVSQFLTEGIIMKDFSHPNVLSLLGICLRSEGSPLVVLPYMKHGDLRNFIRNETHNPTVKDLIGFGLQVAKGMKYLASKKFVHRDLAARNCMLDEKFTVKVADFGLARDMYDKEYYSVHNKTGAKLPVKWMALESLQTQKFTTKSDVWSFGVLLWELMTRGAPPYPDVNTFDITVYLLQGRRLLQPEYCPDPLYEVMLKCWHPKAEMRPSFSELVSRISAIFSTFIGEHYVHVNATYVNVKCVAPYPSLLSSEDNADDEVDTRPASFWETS

HCT-116 = assay: Antitumor activity against human HCT-116 cells harboring KRAS G13D/PIK3CA […]/CTNNB1 S45del/CDKN2A G23fs mutant xenografted in mouse assessed as tumor growth inhibition at 2.5 mg/kg, po; type: functional; conditions: read-out: TGI; in short: as §2
[13] = molecular target: Fibroblast growth factor receptor 1 (Homo sapiens, UniProt P11362); assay: Inhibition of FGFR1 (unknown origin)
NCI-H460 [14] = assay: Antitumor activity against human NCI-H460 cells harboring KRAS Q61H/PIK3CA E545K/LKB1 Q37/CDKN2A mutant xenografted in mouse assessed as tumor growth inhibition at 2.5 mg/kg, po; type: functional; conditions: read-out: TGI
In short: (§3)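 Human tumor xenografts in mice were dosed orally at the indicated mg/kg. Tumor volume was measured with calipers as (L×W×W)/2. %TGI = 100 × [1 − (AUC treatment/d)/(AUC vehicle/d)], using the area under the fitted tumor-growth curve per day for each dose group relative to vehicle.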

SK-MEL-28 = assay: Antiproliferative activity against human SK-MEL-28 cells assessed reduction in cell viability incubated for 4 days in presence of 4-(2-(1H-indazol-4-yl)-6-((4-(methylsulfonyl)piperazin-1-yl)methyl)thieno[3,2-d]pyrimidin-4-yl)morpholine by celltiter-glo assay; type: functional; conditions: time 4 day; in short: as §1
NCI-H2122 [15] = assay: Antitumor activity against human NCI-H2122 cells xenografted in mouse assessed as tumor growth inhibition at 15 mg/kg, po administered every third day for 21 days in presence of 4-(2-(1H-indazol-4-yl)-6-((4-(methylsulfonyl)piperazin-1-yl)methyl)thieno[3,2-d]pyrimidin-4-yl)morpholine; type: functional; conditions: NCI-H2122, 504 h, time 21 day, read-out: TGI
In short: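 Dosing was oral, every third day (Q3D) across 21 days, with single agents or the MEK plus PI3K combination in NCI-H2122 xenograft mice. Tumor volume was calculated as (L×W×W)/2 from caliper measurements. %TGI was derived from fitted-curve AUC per day relative to vehicle, with body weight monitored.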

A-427 = assay: Antitumor activity against human A-427 cells harboring […]/LKB1 CDKN2A CTNNB1 T41A SMARCA4 mutant xenografted in mouse assessed as tumor growth inhibition at 5 mg/kg, po; type: functional; conditions: A-427, read-out: TGI
A2058 [16] = assay: Antitumor activity against human A2058 cells harboring BRAF V600E/PTEN deletion mutant xenografted in mouse assessed as decrease in tumor volume at 1.5 mg/kg, po administered once daily for 21 days in presence of GDC-0980 by digital calipers analysis; type: functional, organism-based; conditions: time 21.0 day
NCI-H460 [17] = assay: Antitumor activity against human NCI-H460 cells harboring KRAS Q61H/PIK3CA E545K/LKB1 Q37/CDKN2A mutant xenografted in mouse assessed as tumor growth inhibition at 5 mg/kg, po; type: functional; conditions: read-out: TGI; in short: as §3

## O=C(c1ccc(F)c(F)c1Nc1ccc(I)cc1F)N1CC(O)([C@@H]2CCCCN2)C1 [COBIMETINIB]
Misshapen-like kinase 1
  IC50: > 10 µM
Hs 294T
  Activity: 60%
[1]
  IC50: > 10 µM
NCI-H2122 [2]
  inhibition in vivo at 5 mg/kg: 75%
888-mel
  inhibition: Active
CWR22R
  inhibition in vivo at 5 mg/kg: 106%
[3]
  IC50: > 10 µM
[4]
  IC50: > 10 µM
[5]
  IC50: > 10 µM
[6]
  IC50: > 10 µM
[7]
  IC50: > 10 µM
[8]
  IC50: > 10 µM
Hs-578T
  Activity: inactive
A2058 [9]
  inhibition in vivo at 6 mg/kg: 44%
DU-145
  inhibition in vivo at 10 mg/kg: 77%
A2058 [10]
  inhibition: Active
[11]
  IC50: > 10 µM
[12]
  IC50: > 10 µM
HCT-116
  inhibition in vivo at 2.5 mg/kg: 34%
[13]
  IC50: > 10 µM
NCI-H460 [14]
  inhibition in vivo at 2.5 mg/kg: 32%
SK-MEL-28
  Activity: 60%
NCI-H2122 [15]
  inhibition in vivo at 15 mg/kg: 156%
A-427
  inhibition in vivo at 5 mg/kg: -137%
A2058 [16]
  Activity: Active
NCI-H460 [17]
  inhibition in vivo at 5 mg/kg: 34.5%

— ChEMBL document CHEMBL5678805, “Intermittent administration of MEK inhibitor GDC-0973 plus PI3K inhibitor GDC-0941 triggers robust apoptosis and tumor growth inhibition” (Cancer Res, 2012)
